Laboratory results from ChEMBL document CHEMBL4346706, “Anti-trypanosomal activity of doubly modified salinomycin derivatives” (Eur J Med Chem, 2019).
pIC50: −log10 of the molar value. The source made the active and inactive calls. The calls are words filed in the database; no cut-off is given here.

Assays:
[1] = Selectivity index, ratio of GI50 for human HL60 cells to GI50 for bloodstream form of Trypanosoma brucei 427-221a; format: toxicity; details: read-out: RatioGI50
[2] = test system: Trypanosoma brucei; test: Antitrypanosomal activity against bloodstream form of Trypanosoma brucei 427-221a assessed as increase in iono-phoresis by measuring cell swelling at 100 uM measured every 10 mins for 1 hr by light scattering based microplate reader analysis; format: functional, organism-based
Summary of the method: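 Light-scattering swelling assay. Bloodstream forms at 5 × 10^7 cells ml^-1 in Baltz medium with 100 μM ionophore and 0.9% DMSO; controls had DMSO only. Absorbance at 490 nm read every 10 min for one hour. A fall in absorbance is taken as a rise in cell volume. Means of three experiments.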

[3] = Cytotoxicity against human HL60 cells assessed as growth inhibition after 24 hrs by resazurin dye based assay; format: cell-based, HL-60
Summary of the method: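 HL-60 cells seeded at 5 × 10^4 ml^-1 in Baltz medium with 16.7% heat-inactivated bovine serum, 0.9% DMSO. 37 °C, 5% CO2. Tenfold dilutions from 100 μM to 1 pM. After 24 h, resazurin added and incubation continued a further 48 h. Absorbance read at 570 nm, reference 630 nm. GI50 by linear interpolation against DMSO-only wells. Mean ± SD of three independent experiments.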

[4] = test system: Trypanosoma brucei; test: Antitrypanosomal activity against bloodstream form of Trypanosoma brucei 427-221a assessed as growth inhibition measured after 72 hrs by resazurin dye based assay
[5] = Antiproliferative activity against human HMLER cells assessed as reduction in cell viability after 72 hrs by Cell-Titer Blue reagent based fluorescence microplate reader analysis; format: functional

SMILES | GI50 [4] | selectivity ratio [1] | Activity [2] | GI50 at 24 h [3] | pIC50 [5]
C#CCOC(=O)[C@H](CC)[C@H]1CC[C@H](C)[C@H]([C@@H](C)[C@H](O)[C@H](C)C(=O)[C@H](CC)[C@H]2O[C@]3(C=CC(=O)[C@]4(CC[C@@](C)([C@H]5CC[C@](O)(CC)[C@H](C)O5)O4)O3)[C@H](C)C[C@@H]2C)O1 | 3.03 µM | 9.8 | – | 29.6 µM | –
CC[C@@H](C(=O)[C@@H](C)[C@@H](O)[C@H](C)[C@@H]1O[C@@H]([C@@H](CC)C(=O)O)CC[C@@H]1C)[C@H]1O[C@]2(C=C[C@@H](O)[C@]3(CC[C@@](C)([C@H]4CC[C@](O)(CC)[C@H](C)O4)O3)O2)[C@H](C)C[C@@H]1C [SALINOMYCIN] | 0.21 µM | 31.6 | – | 6.63 µM | –
CC[C@@H](C(=O)[C@@H](C)[C@@H](O)[C@H](C)[C@@H]1O[C@@H]([C@@H](CC)C(=O)ONC(=O)c2ccccc2)CC[C@@H]1C)[C@H]1O[C@]2(C=CC(=O)[C@]3(CC[C@@](C)([C@H]4CC[C@](O)(CC)[C@H](C)O4)O3)O2)[C@H](C)C[C@@H]1C | 0.032 µM | 70 | inactive | 2.24 µM | –
CC[C@@H](C(=O)[C@@H](C)[C@@H](O)[C@H](C)[C@@H]1O[C@@H]([C@@H](CC)C(=O)ONC(=O)c2ccccc2)CC[C@@H]1C)[C@H]1O[C@]2(C=C[C@@H](O)[C@]3(CC[C@@](C)([C@H]4CC[C@](O)(CC)[C@H](C)O4)O3)O2)[C@H](C)C[C@@H]1C | 0.17 µM | 21.1 | – | 3.58 µM | –
C#CCNC(=O)[C@H](CC)[C@H]1CC[C@H](C)[C@H]([C@@H](C)[C@H](O)[C@H](C)C(=O)[C@H](CC)[C@H]2O[C@]3(C=C[C@@H](O)[C@]4(CC[C@@](C)([C@H]5CC[C@](O)(CC)[C@H](C)O5)O4)O3)[C@H](C)C[C@@H]2C)O1 | 3.06 µM | 11.6 | – | 35.5 µM | –
CC[C@@H](C(=O)[C@@H](C)[C@@H](O)[C@H](C)[C@@H]1O[C@@H]([C@@H](CC)C(=O)NCCc2ccc(F)cc2)CC[C@@H]1C)[C@H]1O[C@]2(C=C[C@@H](O)[C@]3(CC[C@@](C)([C@H]4CC[C@](O)(CC)[C@H](C)O4)O3)O2)[C@H](C)C[C@@H]1C | 2.87 µM | 4 | – | 11.6 µM | –
C#CCN[C@@H]1C=C[C@]2(O[C@H]([C@@H](CC)C(=O)[C@@H](C)[C@@H](O)[C@H](C)[C@@H]3O[C@@H]([C@@H](CC)C(=O)O)CC[C@@H]3C)[C@@H](C)C[C@H]2C)O[C@@]12CC[C@@](C)([C@H]1CC[C@](O)(CC)[C@H](C)O1)O2 | 0.035 µM | 300 | Active | 10.5 µM | 7.00
CC[C@@H](C(=O)[C@@H](C)[C@@H](O)[C@H](C)[C@@H]1O[C@@H]([C@@H](CC)C(=O)OCC(F)(F)F)CC[C@@H]1C)[C@H]1O[C@]2(C=CC(=O)[C@]3(CC[C@@](C)([C@H]4CC[C@](O)(CC)[C@H](C)O4)O3)O2)[C@H](C)C[C@@H]1C | 3.01 µM | > 33.2 | – | > 100 µM | –
Cc1ccc(C(=O)Nc2ccc(S(=O)(=O)O)c3cc(S(=O)(=O)O)cc(S(=O)(=O)O)c23)cc1NC(=O)c1cccc(NC(=O)Nc2cccc(C(=O)Nc3cc(C(=O)Nc4ccc(S(=O)(=O)O)c5cc(S(=O)(=O)O)cc(S(=O)(=O)O)c45)ccc3C)c2)c1 [SURAMIN] | 0.032 µM | > 3120 | – | > 100 µM | –
CC[C@@H](C(=O)[C@@H](C)[C@@H](O)[C@H](C)[C@@H]1O[C@@H]([C@@H](CC)C(=O)OCC(F)(F)F)CC[C@@H]1C)[C@H]1O[C@]2(C=C[C@@H](O)[C@]3(CC[C@@](C)([C@H]4CC[C@](O)(CC)[C@H](C)O4)O3)O2)[C@H](C)C[C@@H]1C | 2.9 µM | 11.2 | – | 32.5 µM | –
CC[C@@H](C(=O)[C@@H](C)[C@@H](O)[C@H](C)[C@@H]1O[C@@H]([C@@H](CC)C(=O)NCCc2ccc(F)cc2)CC[C@@H]1C)[C@H]1O[C@]2(C=CC(=O)[C@]3(CC[C@@](C)([C@H]4CC[C@](O)(CC)[C@H](C)O4)O3)O2)[C@H](C)C[C@@H]1C | 2.99 µM | 31.7 | – | 94.7 µM | –

The remaining molecules from weak to strong by GI50 [4], led by results:

GI50 [4] | SMILES | selectivity ratio [1] | Activity [2] | GI50 at 24 h [3] | pIC50 [5]
3.18 µM | C#CCNC(=O)[C@H](CC)[C@H]1CC[C@H](C)[C@H]([C@@H](C)[C@H](O)[C@H](C)C(=O)[C@H](CC)[C@H]2O[C@]3(C=CC(=O)[C@]4(CC[C@@](C)([C@H]5CC[C@](O)(CC)[C@H](C)O5)O4)O3)[C@H](C)C[C@@H]2C)O1 | 12.1 | – | 38.6 µM | –
3.04 µM | C#CCNC(=O)[C@H](CC)[C@H]1CC[C@H](C)[C@H]([C@@H](C)[C@H](O)[C@H](C)C(=O)[C@H](CC)[C@H]2O[C@]3(C=C[C@@H](NCC#C)[C@]4(CC[C@@](C)([C@H]5CC[C@](O)(CC)[C@H](C)O5)O4)O3)[C@H](C)C[C@@H]2C)O1 | 12.8 | – | 38.9 µM | –
2.93 µM | C#CCOC(=O)[C@H](CC)[C@H]1CC[C@H](C)[C@H]([C@@H](C)[C@H](O)[C@H](C)C(=O)[C@H](CC)[C@H]2O[C@]3(C=C[C@@H](O)[C@]4(CC[C@@](C)([C@H]5CC[C@](O)(CC)[C@H](C)O5)O4)O3)[C@H](C)C[C@@H]2C)O1 | 10.2 | – | 30 µM | –
0.037 µM | CC[C@@H](C(=O)[C@@H](C)[C@@H](O)[C@H](C)[C@@H]1O[C@@H]([C@@H](CC)C(=O)O)CC[C@@H]1C)[C@H]1O[C@]2(C=CC(=O)[C@]3(CC[C@@](C)([C@H]4CC[C@](O)(CC)[C@H](C)O4)O3)O2)[C@H](C)C[C@@H]1C | 252 | Active | 9.21 µM | –
0.035 µM | CC[C@@H](C(=O)[C@@H](C)[C@@H](O)[C@H](C)[C@@H]1O[C@@H]([C@@H](CC)C(=O)ONC(=O)c2ccccc2O)CC[C@@H]1C)[C@H]1O[C@]2(C=C[C@@H](O)[C@]3(CC[C@@](C)([C@H]4CC[C@](O)(CC)[C@H](C)O4)O3)O2)[C@H](C)C[C@@H]1C | 60.6 | inactive | 2.12 µM | –
0.034 µM | CC[C@@H](C(=O)[C@@H](C)[C@@H](O)[C@H](C)[C@@H]1O[C@@H]([C@@H](CC)C(=O)ONC(=O)c2ccccc2O)CC[C@@H]1C)[C@H]1O[C@]2(C=CC(=O)[C@]3(CC[C@@](C)([C@H]4CC[C@](O)(CC)[C@H](C)O4)O3)O2)[C@H](C)C[C@@H]1C | 56.8 | inactive | 1.93 µM | –
